Test results published in paper PMC7445463 (Diabetologia, 2020).

Experiments:
[1] = DIO-NASH biopsy-confirmed mouse model; type: in vivo
How it was run: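 Male C57BL/6JRj mice fed AMLN diet (40% fat with trans-fat, 20% fructose, 2% cholesterol) for 33 weeks, then liver-biopsied. Only mice with steatosis score ≥2 and fibrosis stage ≥F1 were stratified into groups (n=12-13). Groups received vehicle or test compound at 10 or 30 mg/kg for a further 12 weeks.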

[2] = CDHFD-induced NASH and fibrosis mice; type: in vivo, mouse
[3] = test system: isolated diabetic mouse hearts; test: Langendorff-perfused db/db hearts, stable isotope analysis; conditions: 10 μM Cariporide
[4] = test system: SD rat islets; test: Perifusion of rat islets, GSIS; type: cell-based; conditions: 10-100 pM
[5] = test system: obese T2DM and lean subjects; test: GIP infusion, tissue blood flow; type: in vivo, human
[6] = 6-day s.c. GIP infusion crossover study, T1D; type: in vivo, human
[7] = test system: obese men without diabetes; test: FLT-PET/MRI and pancreatic enzymes during liraglutide; type: in vivo, human
[8] = test system: Rev-erbα; test: Rev-erbα agonist and antagonist in beta cells and human islets; type: cell-based; conditions: glucotoxicity or cytokines; antagonist or siRNA
How it was run: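 Cells used were rat INS-1E, human EndoC-βH1 and human islets. Rev-erbα was modulated with agonist, antagonist or siRNA knock-down. Stress was glucotoxicity (INS-1E, EndoC-βH1) or cytokines (INS-1E, human islets). Glucose-induced insulin secretion was read by HTRF, apoptosis as cleaved caspase-3, and Rev-erbα protein by western blot.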

[9] = test system: mouse hypothalamic (mHypoA) and human (SH-SY5Y) neuronal cells; test: Resistin overexposure of neuronal cells; type: cell-based; conditions: pharmacological inhibition
[10] = test system: patients with type 2 diabetes; test: Network meta-analysis of antidiabetic medications on blood pressure; set-up: species or system human; conditions: network meta-analysis
[11] = 12 week L-carnitine treatment in type 2 diabetes patients; type: in vivo, human; conditions: after 12 weeks
How it was run: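 32 patients with type 2 diabetes treated with L-carnitine for 12 weeks, with plasma free carnitine checked for compliance. Two-step hyperinsulinemic-euglycemic clamp (10 then 40 mU/m2/min) with D-[6,6-2H2]-glucose tracer gave hepatic (EGP suppression) and peripheral sensitivity. Vastus lateralis acetylcarnitine by T1-edited long-TE (350 ms) 1H-MRS at rest and after 30 min cycling at 70% Wmax. IHL by 1H-MRS. All measured before and after.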

In the case of `O=S(=O)(Nc1cc(Cl)c(Oc2cnc3ccccc3c2)c(Cl)c1)c1ccc(Cl)cc1Cl` [CHS-131], the “lower plasma aspartate transaminase” value ([1]; high dose) is reported as 29%, the lower total cholesterol ([1]; high dose) is reported as 20% and the “increase of plasma adiponectin” value ([1]; high dose 30 mg/kg) is reported as 137%. The “lower plasma alanine transaminase” value ([1]; high dose 30 mg/kg, 12 weeks) was 37%, the “increase of plasma adiponectin” value ([1]; low dose 10 mg/kg) was 114% and the Galectin-3 ([1]; trend) was -18%. For the same molecule, the hydroxyproline ([1]; trend) was -28%.

For `O=C(O)c1ccnc(N2CC(O)(c3ccc(OCc4c(-c5c(Cl)cccc5Cl)noc4C4CC4)cc3Cl)C2)c1` [CIL, Cilofexor], the “hepatic TG vs vehicle” value ([2]; CDHFD 14 weeks, treatment last 6 weeks) was 2.6%, the “collagen-1α1 gene expression vs vehicle” value ([2]; mouse, in vivo) was -37.5% and the “hepatic F4/80 gene expression vs vehicle” value ([2]; mouse, in vivo) was -1.6%. For the same molecule, the “hepatic IL-1β gene expression vs vehicle” value ([2]; mouse, in vivo) was -37.5%, the “hepatic TBARS vs vehicle” value ([2]; mouse, in vivo) was 11.0% and the “hepatic hydroxyproline vs vehicle” value ([2]; mouse, in vivo) was -13.7%.

With `CC(C)c1ccc(C(=O)NC(=N)N)cc1S(C)(=O)=O` [Cariporide] the “Empa effects on lactate labeling and G6P” value [3] was “mitigated”.

In the case of `CC[C@H](C)[C@H](NC(=O)[C@H](CO)NC(=O)[C@H](Cc1ccc(O)cc1)NC(=O)[C@H](CC(=O)O)NC(=O)[C@H](CO)NC(=O)[C@@H](NC(=O)[C@H](Cc1ccccc1)NC(=O)[C@@H](NC(=O)CNC(=O)[C@H](CCC(=O)O)NC(=O)[C@H](C)NC(=O)[C@@H](N)Cc1ccc(O)cc1)[C@@H](C)O)[C@@H](C)CC)C(=O)N[C@@H](C)C(=O)N[C@@H](CCSC)C(=O)N[C@@H](CC(=O)O)C(=O)N[C@@H](CCCCN)C(=O)N[C@H](C(=O)N[C@@H](Cc1c[nH]cn1)C(=O)N[C@@H](CCC(N)=O)C(=O)N[C@@H](CCC(N)=O)C(=O)N[C@@H](CC(=O)O)C(=O)N[C@@H](Cc1ccccc1)C(=O)N[C@H](C(=O)N[C@@H](CC(N)=O)C(=O)N[C@@H](Cc1c[nH]c2ccccc12)C(=O)N[C@@H](CC(C)C)C(=O)N[C@@H](CC(C)C)C(=O)N[C@@H](C)C(=O)N[C@@H](CCC(N)=O)C(=O)N[C@@H](CCCCN)C(=O)NCC(=O)N[C@@H](CCCCN)C(=O)N[C@@H](CCCCN)C(=O)N[C@@H](CC(N)=O)C(=O)N[C@@H](CC(=O)O)C(=O)N[C@@H](Cc1c[nH]c2ccccc12)C(=O)N[C@@H](CCCCN)C(=O)N[C@@H](Cc1c[nH]cn1)C(=O)N[C@@H](CC(N)=O)C(=O)N[C@H](C(=O)N[C@H](C(=O)N[C@@H](CCC(N)=O)C(=O)O)[C@@H](C)O)[C@@H](C)CC)C(C)C)[C@@H](C)CC` [GIP], the “potentiation of GSIS at low concentrations” value [4] is reported as “potentiated GSIS”, the “SAT blood flow increase from baseline” value ([5]; GIP infusion, operated subjects) is reported as 143% and the “VAT blood flow increase from baseline” value ([5]; GIP-infusion, control) is reported as 234%. For the same molecule, the “SAT blood flow increase from baseline” value ([5]; GIP-infusion, controls) was 385%, the “SAT blood flow increase from baseline” value ([5]; GIP-infusion, obese) was 119% and the “VAT blood flow increase from baseline” value ([5]; GIP-infusion, obese) was 105%. The “increase of daytime time in range (3.9-[…]) vs placebo” value ([6]; 6 pmol/kg/min s.c., 6 days, mean ± SEM) was 160 ± 74 min/day, the “decrease of 24-hour diastolic blood pressure” value ([6]; in vivo) was 3.1 ± 1.3 mmHg and the “decrease of 24-hour systolic blood pressure” value ([6]; in vivo) was 5.8 ± 2.6 mmHg.

With `CCCCCCCCCCCCCCCC(=O)N[C@@H](CCC(=O)NCCCC[C@H](NC(=O)[C@H](C)NC(=O)[C@H](C)NC(=O)[C@H](CCC(N)=O)NC(=O)CNC(=O)[C@H](CCC(=O)O)NC(=O)[C@H](CC(C)C)NC(=O)[C@H](Cc1ccc(O)cc1)NC(=O)[C@H](CO)NC(=O)[C@H](CO)NC(=O)[C@@H](NC(=O)[C@H](CC(=O)O)NC(=O)[C@H](CO)NC(=O)[C@@H](NC(=O)[C@H](Cc1ccccc1)NC(=O)[C@@H](NC(=O)CNC(=O)[C@H](CCC(=O)O)NC(=O)[C@H](C)NC(=O)[C@@H](N)Cc1cnc[nH]1)[C@@H](C)O)[C@@H](C)O)C(C)C)C(=O)N[C@@H](CCC(=O)O)C(=O)N[C@@H](Cc1ccccc1)C(=O)N[C@H](C(=O)N[C@@H](C)C(=O)N[C@@H](Cc1c[nH]c2ccccc12)C(=O)N[C@@H](CC(C)C)C(=O)N[C@H](C(=O)N[C@@H](CCCNC(=N)N)C(=O)NCC(=O)N[C@@H](CCCNC(=N)N)C(=O)NCC(=O)O)C(C)C)[C@@H](C)CC)C(=O)O` [Liraglutide] the “change in mean FLT-uptake in pancreatic tissue” value ([7]; after four weeks) was “+0.08”, the “change in pancreatic volume” value ([7]; baseline to six weeks, MRI) was “+0.2 cm^3” and the “change in maximum FLT-uptake” value ([7]; titration period) was “+0.3”.

With `CCOC(=O)C1Cc2ccccc2CN1C(=O)c1ccc(SC)s1` (centres unmarked) [SR8278] the “attenuation of beta-cell apoptosis” value [8] was ~ 30%.

In the case of `CCOC(=O)C1=CCCC[C@H]1S(=O)(=O)Nc1ccc(F)cc1Cl` [TAK-242], the “resistin-dependent neuronal inflammation and IR” value [9] is reported as “prevents”.

In the case of `Cc1ccc([C@@H]2O[C@H](CO)[C@@H](O)[C@H](O)[C@H]2O)cc1Cc1ccc(-c2ccc(F)cc2)s1` [canagliflozin], the “diastolic blood pressure, mean difference versus placebo” value [10] is reported as -1.42 mmHg.

For `C[N+](C)(C)C[C@H](O)CC(=O)[O-]` [carnitine, L-carnitine], the “resting skeletal muscle acetylcarnitine” value ([11]; before 1.18±0.13) was 1.54±0.17 mmol/kgww, the “post-exercise skeletal muscle acetylcarnitine” value ([11]; before 3.70±0.22) was 4.53±0.30 mmol/kgww and the plasma glucose ([11]; before 8.1±0.3) was 7.7 ± 0.3 mmol/L. For the same molecule, the “ΔRd (peripheral insulin sensitivity)” value ([11]; before 10.53±1.85) was 13.83 ± 2.02 µmol/kg/min, the “intrahepatic lipid content (IHL)” value ([11]; before 14.7±2.6) was 12.8±2.2% and the “EGP suppression (hepatic insulin sensitivity)” value ([11]; before 31.9 ±2.9) was 39.9±3.2%.
